This note sets out measurements from ChEMBL document CHEMBL2146408, “Primary amino acid derivatives: compounds with anticonvulsant and neuropathic pain protection activities” (J Med Chem, 2011).

The species entered for series [1] is Mus musculus. As to the kind of experiment: Protective index, ratio of TD50 for NMRI mouse to ED50 for NMRI mouse formalin-induced neuropathic pain model. It counts as functional.
Series [2] has as its system Mus musculus. Briefly: Anticonvulsant activity in ip dosed NMRI mouse assessed as protection against maximal electroshock-induced seizure after 30 mins. In kind it is functional. The following applies: 0.5 h; for minimal effective dose: read-out: MED. In outline:
(§1)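 Adult male NMRI mice dosed ip (UCB Pharma). MES test run per the Klitgaard procedure. […] Single-dose runs report the percentage of animals protected.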
On the technique in general: Protection in the maximal electroshock model is a classic sign of anticonvulsant action.

For series [3], the system named is Mus musculus. Briefly: Anticonvulsant activity in NMRI mouse assessed as protection against subcutaneous pentylenetetrazol-induced seizure at 30 to 300 mg/kg, ip after 0.5 to 4 hrs. It counts as functional, organism-based.
Series [4] can be described thus: Neurotoxicity in po dosed Sprague-Dawley rat assessed as minimal motor impairment after 30 mins by rotorod test. It counts as toxicity, organism-based. The following applies: in vivo. For orientation: The rotarod test checks motor coordination on a turning rod.
For series [5], the species on record is Mus musculus. As to the kind of experiment: Protective index, ratio of TD50 for CF1 mouse to ED50 for CF1 mouse by maximal electroshock seizure test. It counts as functional. Summed up: (§2)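 Protective index computed as rotorod (mice) or behavioral (rats) TD50 divided by MES ED50, both in mg/kg in the same species and route.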
The nature of series [6]: Neurotoxicity in ip dosed NMRI mouse assessed as minimal motor impairment after 30 mins. The following applies: in vivo. It counts as toxicity, organism-based. In outline:
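Adult male NMRI mice dosed ip at UCB Pharma. Neurological toxicity was scored on the rotorod test 30 min after dosing.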

The subject of series [7] is Mus musculus. As to the kind of experiment: Anticonvulsant activity in ip dosed CF1 mouse assessed as protection against maximal electroshock-induced seizure after 30 mins. In kind it is functional. The following applies: 0.5 h. Summed up: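 Adult male albino CF-1 (Carworth Farms No. 1) mice dosed ip under the NINDS ASP; maximal electroshock seizure test. For compounds with sufficient activity, a dose-response curve was run at the time of peak effect (hours).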

Series [8] is described as follows: Neurotoxicity in ip dosed CF1 mouse assessed as minimal motor impairment after 30 mins. It counts as toxicity, organism-based. The following applies: in vivo.
Series [9] deals with Mus musculus. As to the kind of experiment: Antinociceptive activity in ip dosed NMRI mouse assessed as inhibition of formalin-induced neuropathic pain after 30 mins. In kind it is functional. The settings on record: 0.5 h. In outline: (§3)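 NMRI mice dosed ip at UCB Pharma, then tested in the formalin model of neuropathic pain. ED50 in mg/kg read 30 min after administration. Single-dose runs report the percentage protected.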

Series [10] relates to Mus musculus. As to the kind of experiment: Anticonvulsant activity in ip dosed NMRI mouse assessed as protection against 6 Hz psychomotor seizure after 30 mins. The settings on record: 0.5 h; for minimal effective dose: read-out: MED. In kind it is functional. In outline:
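Adult male NMRI mice dosed ip (UCB Pharma). 6 Hz psychomotor seizure model at 44 mA, per Kaminski and co-workers.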

The test system of series [11] is Mus musculus. As to the kind of experiment: Antinociceptive activity in NMRI mouse assessed as inhibition of formalin-induced neuropathic pain at 83 mg/kg, ip after 30 mins. In kind it is functional. Set-up: scale not given: the % may be the effect or the level left. The following applies: route intraperitoneal. Summed up: as §3
The test system of series [12] is Mus musculus. Briefly: Anticonvulsant activity in NMRI mouse assessed as protection against maximal electroshock-induced seizure at 46 mg/kg, ip after 30 mins. The settings on record: route intraperitoneal. In kind it is functional. Summed up:
as §1

In series [13] the test system is Rattus norvegicus. Briefly: Anticonvulsant activity in po dosed Sprague-Dawley rat assessed as protection against maximal electroshock-induced seizure after 30 mins. It counts as functional. The following applies: 0.5 h.
For series [14], the species on record is Rattus norvegicus. Briefly: Protective index, ratio of TD50 for Sprague-Dawley rat to ED50 for Sprague-Dawley rat by maximal electroshock seizure test. In kind it is functional. Summed up: as §2
The test system of series [15] is Mus musculus. Briefly: Anticonvulsant activity in ip dosed CF1 mouse assessed as protection against 6 Hz psychomotor seizure after 30 mins. It counts as functional. The settings on record: 0.5 h. In outline: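 Adult male albino CF-1 mice dosed ip (NINDS ASP). 6 Hz psychomotor seizure test at 32 mA, per Stables and Kupferberg.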
For series [16], the system named is Mus musculus. Briefly: Antinociceptive activity in NMRI mouse assessed as inhibition of formalin-induced neuropathic pain at 75 mg/kg, ip after 30 mins. It counts as functional. Set-up: scale not given: the % may be the effect or the level left. The settings on record: route intraperitoneal. In outline:
as §3

Molecules are shown by their SMILES. Activity calls are given as the source filed them. The rule behind the calls is not given here. Where only a bound is given, the exact number is not on record here.

Consider `CC(C)[C@@H](N)C(=O)NCc1ccccc1`, for which the “Ratio TD50/ED50” value in [1] is 2.4; in [5], 4.7. The minimal effective dose in series [2] stood at 16 mg/kg. Also, the result in series [3] was inactive. In addition, the TD50 (usually the 50% point of the dose-response relation for the toxic effect studied) at 0.5 h in [4] was > 500 mg/kg.

On to `CC(=O)NC(CN1CCOCC1)C(=O)NCc1ccccc1` (racemic), for which, in series [6], the TD50 at 0.5 h was 300 mg/kg. The median effective dose (ED50) (commonly the midpoint of the dose-response relation) in series [7] is < 100 mg/kg.

Take `CCCC(CCC)C(=O)O` [VALPROIC ACID]: in series [7], the ED50 stood at 270 mg/kg.

Take `N[C@@H](CO)C(=O)NCc1ccccc1`: the TD50 at 0.5 h in [8] was > 110 mg/kg. The ED50 in series [9] and in series [10] was > 62 mg/kg in each case.

Consider `CC(=O)N[C@H](CO)C(=O)NCc1ccccc1`, for which the TD50 at 0.5 h in [6] was > 500 mg/kg.

For `CN(C)CC(N)C(=O)NCc1ccccc1` (racemic), the ED50 in [2] is 94 mg/kg; in series [9] it was 83 mg/kg; in series [10] it was > 110 mg/kg. Also, the Activity in series [11] is on record as 14%.

Consider `O=C1NC(=O)C(c2ccccc2)(c2ccccc2)N1` [PHENYTOIN], for which the TD50 at 0.5 h in [4] is > 3000 mg/kg.

As for `CCC(C)C(N)C(=O)NCc1ccccc1` (racemic), in series [2], the minimal effective dose stood at 46 mg/kg. Moreover, in series [12], the Activity amounted to 100%. The results for the ED50 in [9] and in [10] were > 22 mg/kg and > 120 mg/kg, respectively.

For `CC(=O)N[C@@H](C)C(=O)NCc1ccccc1`, the TD50 at 0.5 h in [6] came to 840 mg/kg.

With `CCCC(NC(C)=O)C(=O)NCc1ccccc1` (racemic), the median effective dose (ED50) in [7] turned out to be 38 mg/kg.

In the case of `NC(CO)C(=O)NCc1ccccc1` (racemic), the “Ratio TD50/ED50” value in series [1] is listed as >1.8. The ED50 in series [2], in [9] and in series [10] was > 62 mg/kg in each case. In series [8], the TD50 at 0.5 h is > 110 mg/kg.

Consider `CC[C@@H](N)C(=O)NCc1ccccc1`, for which the ED50 in series [2] amounted to 16 mg/kg; in [9], 22 mg/kg; in [13], 11 mg/kg; in [7] it was 18 mg/kg; in series [15], 50 mg/kg. Besides, in series [3], the outcome was inactive. The TD50 at 0.5 h in series [6] was 80 mg/kg; in series [4] it was > 500 mg/kg. Moreover, the minimal effective dose in [10] stood at 62 mg/kg. The “Ratio TD50/ED50” value in series [14] was >45; in series [5] it was 4.4.

Turning to `CSCC[C@@H](N)C(=O)NCc1ccccc1`, the 50% effective dose (ED50) in series [2] is 75 mg/kg; in [9], > 76 mg/kg. For the same compound, the minimal effective dose in [10] came out at 130 mg/kg.

As to `COC[C@H](N)C(=O)NCc1ccccc1`, the “Ratio TD50/ED50” value in series [1] stood at 0.5.

`CCCOCC(N)C(=O)NCc1ccccc1` (racemic): the median effective dose (ED50) in series [2] is 69 mg/kg; in series [9], > 130 mg/kg; in series [10], > 130 mg/kg.

`CC(=O)NC(CO)C(=O)NCc1ccccc1` (racemic): in [6], the TD50 at 0.5 h was < 300 mg/kg. In series [7], the ED50 was < 100 mg/kg.

For the compound `CC(N)C(=O)NCc1ccccc1` (racemic), the outcome in series [3] was inactive. The TD50 at 0.5 h in series [6] was > 300 mg/kg; in [4] it was > 500 mg/kg. In addition, the values for the 50% effective dose (ED50) in series [13] and in [7] were 14 mg/kg and > 100 mg/kg, respectively. In addition, the “Ratio TD50/ED50” value in series [14] was >36.

Regarding `C=CCOCC(N)C(=O)NCc1ccccc1` (racemic), the figures for the ED50 in series [2] and in series [9] were 45 mg/kg and 75 mg/kg, respectively. Also, the minimal effective dose in series [10] came out at 130 mg/kg. For the same compound, in series [16], the Activity is 12%.

As for `CC(=O)NC(C(=O)NCc1ccccc1)c1ccccc1` (racemic), the ED50 in series [7] is 20 mg/kg.

Take `CC(=O)NC(C(=O)NCc1ccccc1)c1ccsc1` (racemic): in [7], the ED50 worked out at 88 mg/kg.

On to `CCC[C@H](N)C(=O)NCc1ccccc1`, for which the results for the ED50 in [2], in [9] and in series [10] were > 37 mg/kg, 100 mg/kg and > 210 mg/kg, respectively.

For `CC(=O)NC(C)C(=O)NCc1ccccc1` (racemic), the TD50 at 0.5 h in series [6] stood at 450 mg/kg. Moreover, in [7], the median effective dose (ED50) was 76 mg/kg.

`CC(=O)N[C@H](C)C(=O)NCc1ccccc1`: in [6], the TD50 at 0.5 h stood at 210 mg/kg.

As for `CC(=O)N[C@@H](C(=O)NCc1ccccc1)C(C)(C)C`, the TD50 at 0.5 h in series [6] is > 300 mg/kg. Besides, the ED50 in series [7] was > 300 mg/kg.

For `CC(=O)NC(CN(C)C)C(=O)NCc1ccccc1` (racemic), the TD50 at 0.5 h in [6] was < 100 mg/kg. Further, the 50% effective dose (ED50) in series [7] is < 30 mg/kg.
